According to the RNAGym collection of RNA variant scans (doi:10.1126/science.aae0568):
This sample holds only a part of the variants without activity.

B1: tRNA (parent)
chain: GUUCCGUUGGCGUAAUGGUAACGCGUCUCCCUCCUAAGGAGAAGACUGCGGGUUCGAGUCCCGUACGGAACG

Variants of: B1
Experiment: yeast fitness relative to wild type (ratio to wild type); higher = fitter; tRNA-Arg(CCU), competitive growth, 37 C, YPD
In short: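 The tRNA-Arg(CCU) gene variants were made by chemical synthesis with a 3% per-site mutation rate at 69 sites and inserted at the native genomic locus of Saccharomyces cerevisiae. After pooling, the strains were competed in YPD at 37°C for 24 hours in six parallel replicates. Gene amplicons from the start population and each end population were read by 100-nucleotide paired-end sequencing, and Darwinian fitness relative to wild type was taken from genotype frequency changes. Genotypes needed ≥ 100 starting reads, and estimates < 0.5 were set to 0.5.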

First: G6A C34G U59A
Second: C31U G52C U54A C66U
The yeast fitness of the first is higher: 0.547 for the first, at most 0.5 for the second.

Compared with A14C G17C G18A G23C A57C, A14U C46A G51C A57U U64G is higher in yeast fitness: at most 0.5 for the first, 0.584 for the second.

C4U G18A A21C G48C and G9A G12U A14U A65U cannot be ordered by yeast fitness: at most 0.5 for the first, at most 0.5 for the second.

Going from C11A C27A to U8A A43U G52C C60A, the yeast fitness falls from 0.654 to at most 0.5.

First: U54G A57G
Second: A45U A57U U59G U64G
The yeast fitness of the first is higher: 0.615 for the first, at most 0.5 for the second.

Compared with U8C A36G, C33U A42C U64C A70G is lower in yeast fitness: 0.865 for the first, at most 0.5 for the second.

Compared with G12C C33A A42G, G17A C30G is lower in yeast fitness: 0.733 for the first, 0.604 for the second.

Going from U2A A15U G38C G39A A43C C60G A65C to C5U A42C A69C, the yeast fitness rises from at most 0.5 to 0.803.

First: A21U G63A
Second: G25A U26C
The yeast fitness of the first is lower: 0.856 for the first, 0.947 for the second.

First: C4G U16A U35A C61G
Second: U3C A45C G48A
The yeast fitness of the first is lower: 0.882 for the first, 0.937 for the second.

C5U G25A U32G and C31U U47G G56C cannot be ordered by yeast fitness: at most 0.5 for the first, at most 0.5 for the second.

Compared with A20G C24A C27A A69C, A43G G48C is higher in yeast fitness: 0.591 for the first, 0.829 for the second.

A14G C31A C34G A43C and U26G C34G A37C C66A cannot be ordered by yeast fitness: at most 0.5 for the first, at most 0.5 for the second.

C34A A36C G67A and U3A A14U G41C G67C cannot be ordered by yeast fitness: at most 0.5 for the first, at most 0.5 for the second.

Compared with U47C G63A, C5U G10C C30A A36U A42C is lower in yeast fitness: 0.949 for the first, at most 0.5 for the second.

First: U2A G68A
Second: C5U A42U C55U A69C
The yeast fitness of the first is higher: 0.825 for the first, at most 0.5 for the second.

Going from U13G A20U A69U to U8A C33G A42U A43U C49U A65C G68C, the yeast fitness falls from 0.708 to at most 0.5.

First: A42C C49U
Second: U2G G50C U59A
The yeast fitness of the first is higher: 0.939 for the first, 0.547 for the second.

G6C G41A C62U and G10C G25C U26C U47C cannot be ordered by yeast fitness: at most 0.5 for the first, at most 0.5 for the second.

Going from G9C C49A to A20G C49A, the yeast fitness rises from 0.596 to 0.655.

Going from C4G U8G G9A C11U C49A to A14C C27U C55G A70U, the yeast fitness rises from at most 0.5 to 0.613.

Compared with C4G A15U G56C, U7A A57U is higher in yeast fitness: at most 0.5 for the first, 0.572 for the second.

Going from G10C C61A A69G to C11G C46U A65C, the yeast fitness rises from at most 0.5 to 0.561.

Going from A40G A45C to G10A A20U U35C G48C C60A A69C, the yeast fitness falls from 0.846 to at most 0.5.

U2C C11A G12A U35G U59A and A15U A21G C29U G44C C55A G56C cannot be ordered by yeast fitness: at most 0.5 for the first, at most 0.5 for the second.

Going from C55U A70G to G10A C61A A69C A70C, the yeast fitness falls from 0.705 to at most 0.5.

Going from C4G C30A to G56C U59A, the yeast fitness falls from 0.679 to 0.663.

Going from A21U C22U G48C A65G to A20U C34G, the yeast fitness rises from at most 0.5 to 0.68.

Going from A21C C62U G68C to A40U U54C C62U, the yeast fitness falls from 0.601 to 0.528.

Compared with C22U G68A, U7G A37U is lower in yeast fitness: 0.852 for the first, 0.72 for the second.

C30G A36G A57U A65U C66U and C31A C34G A43C C61U cannot be ordered by yeast fitness: at most 0.5 for the first, at most 0.5 for the second.

First: U7G G12A U13C C33U C34U A42C G50A
Second: C4A A65G A69U
The yeast fitness of the first is lower: at most 0.5 for the first, 0.617 for the second.

First: C24A A40U A43U C61G G68U
Second: U3G G17C C31A U35C A45U
The yeast fitness of the first is higher: 0.597 for the first, at most 0.5 for the second.

Compared with G10C A21G C55G A57G C60A, C29A C34U A36U is higher in yeast fitness: at most 0.5 for the first, 0.568 for the second.

First: U13A A42U A57C C61U A65U
Second: G23C G25A G48C
The yeast fitness of the first is lower: at most 0.5 for the first, 0.594 for the second.

First: C24A G68U
Second: C5G C33G A40U
The yeast fitness of the first is higher: 0.654 for the first, at most 0.5 for the second.

Compared with C46A C55A A65C, A45G G50C U54A G67A is higher in yeast fitness: 0.533 for the first, 0.803 for the second.

Going from C4G A21G A45U C49U A70C to C4U A14G A40U, the yeast fitness rises from at most 0.5 to 0.593.

A21C C24U U32A C62G G63A and G18A C27A G68C cannot be ordered by yeast fitness: at most 0.5 for the first, at most 0.5 for the second.

Compared with U3C C4A G17A G41A C66U, U35G C61U is higher in yeast fitness: at most 0.5 for the first, 0.792 for the second.

Going from C22U G25C to C22G G67C A69C, the yeast fitness falls from 0.697 to at most 0.5.

Compared with G52A A69C, C66A A70G is higher in yeast fitness: 0.738 for the first, 0.764 for the second.

G6A U19G C33U C34U and C22U U35C C55A A65G C66U cannot be ordered by yeast fitness: at most 0.5 for the first, at most 0.5 for the second.

U28C A43C G44C C61G A65U and U3A C31G A40U G41U cannot be ordered by yeast fitness: at most 0.5 for the first, at most 0.5 for the second.

A21C C22U C31U C33U and U13A A14U C24G U28G C31U C66U cannot be ordered by yeast fitness: at most 0.5 for the first, at most 0.5 for the second.

Going from G6C A21G C55A C61A to G9C G38C, the yeast fitness rises from at most 0.5 to 0.546.

Going from C4A C5A C30A C31U C33A A45U to U7G C46U, the yeast fitness rises from at most 0.5 to 0.987.

Going from G17C C29G A65C to C4U C24A A43G G63C, the yeast fitness falls from 0.629 to at most 0.5.

C27A G56C A70U and U8C U16A A21U C24G G48C cannot be ordered by yeast fitness: at most 0.5 for the first, at most 0.5 for the second.

C11G A40U A45U A69U and U7A U13G C55G cannot be ordered by yeast fitness: at most 0.5 for the first, at most 0.5 for the second.

Going from G10A A36G C60G to C5U C49A C66U, the yeast fitness rises from at most 0.5 to 0.551.

Compared with C24G C66U A69C, A57G G67U is higher in yeast fitness: at most 0.5 for the first, 0.869 for the second.

U13C A20C A21C C46G and A14G C27U C49A U53A C61U cannot be ordered by yeast fitness: at most 0.5 for the first, at most 0.5 for the second.

Going from U19A A42G U47C to U32G A69C, the yeast fitness rises from at most 0.5 to 0.848.

C11U U19C U59C C61A and C22G C29G C46U C66U cannot be ordered by yeast fitness: at most 0.5 for the first, at most 0.5 for the second.

Going from C34U G50C to A20C C22A A36C A69U, the yeast fitness falls from 0.528 to at most 0.5.

C4A C5A C29U G51C and U7A A20G C34A G44A C46U A70C cannot be ordered by yeast fitness: at most 0.5 for the first, at most 0.5 for the second.

First: U2C U26G
Second: U2C G17A A37C
The yeast fitness of the first is higher: 0.997 for the first, 0.791 for the second.

Going from G17C A69C to C11U C24G C29U G50A G58C G63A C66U G68A, the yeast fitness falls from 0.658 to at most 0.5.

Compared with U8C A40C C55G, G6A A20C C66A is higher in yeast fitness: at most 0.5 for the first, 0.549 for the second.

Compared with U16C A21G G63C, U2A C11G C34U A42U C49G is higher in yeast fitness: at most 0.5 for the first, 0.788 for the second.

C5G G12C G18A C24U C29U A36G A69C and C11U U35A G56C cannot be ordered by yeast fitness: at most 0.5 for the first, at most 0.5 for the second.

Going from U3A G9A A14C to U26A A57G C60U, the yeast fitness falls from 0.551 to at most 0.5.

First: C24G A36G U53A
Second: C24U C31A
The yeast fitness of the first is lower: 0.555 for the first, 0.786 for the second.

First: U3G C22A G25C C33U
Second: U19A C30A A45U G50C
The yeast fitness of the first is lower: 0.606 for the first, 0.62 for the second.

Compared with C31G G63A, C5U U53G is lower in yeast fitness: 0.848 for the first, 0.617 for the second.

Compared with C5G C11G A21C G67C, U13C U26A is higher in yeast fitness: at most 0.5 for the first, 0.982 for the second.

Going from C4U A21G U28G C60A to G6A U26C C62G, the yeast fitness rises from at most 0.5 to 0.515.

Compared with C31U C33U A37G A57C, A21G U28A A42C A57G C66A is higher in yeast fitness: at most 0.5 for the first, 0.6 for the second.

U7C G10A U19A G44C G67C and C4A C31A C33G U47A cannot be ordered by yeast fitness: at most 0.5 for the first, at most 0.5 for the second.

Going from U19C A21U C22A C49U to G44A U54C, the yeast fitness rises from 0.536 to 0.723.

G38C C62A G67C and C27U G41C C61G cannot be ordered by yeast fitness: at most 0.5 for the first, at most 0.5 for the second.

A14U G39C C55G C62A and U3A A21C G25U A43C C61G C62U cannot be ordered by yeast fitness: at most 0.5 for the first, at most 0.5 for the second.

Compared with G56A G58C C61G, U3A A15U G23C C27U G52A C66U is lower in yeast fitness: 0.707 for the first, at most 0.5 for the second.

Compared with C4U G25A A65G, C24G A36G A45G is lower in yeast fitness: 0.718 for the first, at most 0.5 for the second.

Compared with G6C U7A C46U, A15C C24U is higher in yeast fitness: 0.577 for the first, 0.601 for the second.

Compared with G39A C62U, C4G G18C A45G C62A A69C is lower in yeast fitness: 1.05 for the first, at most 0.5 for the second.

First: A20U C27A
Second: A14C G18A G67U
The yeast fitness of the first is higher: 0.717 for the first, at most 0.5 for the second.

Compared with U3A A14C A37C U47A, C22G A45G C46U is higher in yeast fitness: at most 0.5 for the first, 0.644 for the second.

Going from G12A C29A to C5G G17A A20C G38A G58C C66U, the yeast fitness falls from 0.652 to at most 0.5.

First: U32C A45G A57U
Second: G68C A70G
The yeast fitness of the first is lower: at most 0.5 for the first, 0.897 for the second.

A43U U47G U53G A69U and G6A U54G A65U cannot be ordered by yeast fitness: at most 0.5 for the first, at most 0.5 for the second.

Compared with C30A G44A A45U C62U, C29G C60U is higher in yeast fitness: at most 0.5 for the first, 0.576 for the second.

C31A A40U A42G showed a yeast fitness of 0.606.
